Measured values from ChEMBL document CHEMBL1143052, “Synthesis, antimicrobial, and QSAR studies of substituted benzamides” (2007).

Legend:
Bacillus subtilis = assay: Antibacterial activity against Bacillus subtilis MTCC 2063 after 24 hrs; format: functional
Procedure, shortened: (§1)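 Serial broth dilution in double-strength nutrient broth-I.P. Bacteria were grown for 24 h at 37 °C. A DMSO stock was diluted into 1 mL broth tubes to span 5–0.156, then inoculated with a saline suspension of the organism. Tubes were incubated at 37 °C for 24 h and MIC was read. Extra dilutions of the stock then set the exact MIC.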

Staphylococcus aureus = assay: Antibacterial activity against Staphylococcus aureus MTCC 2901 after 24 hrs
Aspergillus ficuum = assay: Antifungal activity against Aspergillus ficuum MTCC 8184 by serial dilution method; format: functional
Procedure, shortened: (§2)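 Broth serial dilution against the fungus in Sabouraud dextrose broth-I.P., run like the antibacterial assay. Compounds came from a DMSO stock, and MIC was determined.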

Aspergillus parasiticus = assay: Antifungal activity against Aspergillus parasiticus MTCC 8189 by serial dilution method; format: functional; procedure, shortened: as §2
Escherichia coli = assay: Antibacterial activity against Escherichia coli MTCC 1652 after 24 hrs; format: functional; procedure, shortened: as §1

Compound | pMIC, log(1/MIC) (Bacillus subtilis) | -log(1/MIC) (Staphylococcus aureus) | -log(1/MIC) (Aspergillus ficuum) | -log(1/MIC) (Aspergillus parasiticus) | pMIC, log(1/MIC) (Escherichia coli) | -log(1/MIC) (Escherichia coli)
O=C(Nc1ccc(O)cc1)c1ccccc1O [OSALMID] | 0.96 | 1.26 | 1.56 | 1.26 | 1.2 | 
O=C(Nc1ccc(O)cc1)c1cccc(Cl)c1 | 1 | 1.3 | 1.6 | 1.3 | 1.17 | 
O=C(Nc1ccc(O)cc1)c1ccc2ccccc2c1O | 1.25 | 1.32 | 1.57 | 1.62 | 1.22 | 
O=C(Nc1ccccc1)c1c(O)ccc2ccccc12 | 1.35 | 1.35 | 1.65 | 1.65 | 1.35 | 
O=C(Nc1ccc(O)cc1)c1cc([N+](=O)[O-])ccc1Cl | 1.27 | 1.37 | 1.58 | 1.58 | 1.27 | 
O=C(Nc1ccccc1O)c1ccc2ccccc2c1O | 1.2 | 1.25 | 1.58 | 1.62 | 1.21 | 
COC(=O)c1cccc(O)c1NC(=O)c1ccccc1OCc1ccccc1 | 1.48 | 1.48 | 1.78 | 1.83 | 1.35 | 
COc1cccc(C(=O)Nc2ccccc2O)c1[N+](=O)[O-] | 1.41 | 1.41 | 1.71 | 1.71 | 1.41 | 
Cc1cccc(C(=O)Nc2ccccc2O)c1 | 0.96 | 1.16 | 1.56 | 1.3 | 1.26 | 
O=C(Nc1ccccc1O)c1c(O)ccc2ccccc12 | 1.35 | 1.23 | 1.65 | 1.35 | 1.29 | 
O=C(Nc1ccccc1O)c1ccccc1O | 0.96 | 1.26 | 1.45 | 1.2 | 1.12 | 
O=C(Nc1ccccc1O)c1cc([N+](=O)[O-])cc([N+](=O)[O-])c1 | 1.38 | 1.38 | 1.58 | 1.69 | 1.38 | 
O=C(Nc1ccc(O)cc1)c1ccccc1Cl | 1 | 1.3 | 1.6 | 1.31 | 1.17 | 
O=C(Nc1ccc(O)cc1)c1cc([N+](=O)[O-])cc([N+](=O)[O-])c1 | 1.38 | 1.38 | 1.69 | 1.69 | 1.38 | 
O=C(Nc1ccccc1)c1cc([N+](=O)[O-])ccc1Cl | 1.15 | 1.35 | 1.55 | 1.42 | 1.2 | 
O=C(Nc1ccccc1)c1ccc2ccccc2c1O | 1.13 | 1.26 | 1.44 | 1.3 | 1.17 | 
O=C(Nc1ccccc1O)c1cc([N+](=O)[O-])ccc1Cl | 1.07 | 1.26 | 1.67 | 1.52 | 1.2 | 
Cc1ccc(C(=O)Nc2ccc(O)cc2)cc1 | 0.96 | 1.26 | 1.56 | 1.32 | 1.26 | 
Cc1cccc(C(=O)Nc2ccc(O)cc2)c1 | 1.04 | 1.26 | 1.56 | 1.26 | 1.2 | 
O=C(O)c1cn(C2CC2)c2cc(N3CCNCC3)c(F)cc2c1=O [CIPROFLOXACIN] | 3.33 | 3.33 |  |  |  | 3.33
O=C(O)c1ccccc1O [SALICYLIC ACID] |  |  | 3.1 | 3.1 |  | 
O=C(Nc1ccccc1O)c1ccccc1 | 0.93 | 1.11 | 1.43 | 1.23 | 1.23 | 
COc1cccc(C(=O)Nc2ccc(O)cc2)c1[N+](=O)[O-] | 1.26 | 1.36 | 1.36 | 1.53 | 1.26 | 
O=C(Nc1ccccc1O)c1cccc(Cl)c1 | 1.1 | 1.16 | 1.6 | 1.3 | 1.2 | 
Cc1ccc(C(=O)Nc2ccccc2O)cc1 | 0.96 | 1.16 | 1.56 | 1.26 | 1.2 | 
O=C(Nc1ccccc1)c1ccccc1OCc1ccccc1 | 1.3 | 1.39 | 1.69 | 1.69 | 1.3 | 
O=C(/C=C/c1ccccc1)Nc1ccc(O)cc1 | 0.98 | 1.28 | 1.58 | 1.58 | 1.16 | 
O=C(Nc1ccccc1O)c1ccccc1Cl | 1 | 1.3 | 1.6 | 1.3 | 1.2 | 
O=C(Nc1ccc(O)cc1)c1ccccc1 | 0.93 | 1.23 | 1.53 | 1.24 | 1.23 | 
O=C(Nc1ccc(O)cc1)c1c(O)ccc2ccccc12 | 1.35 | 1.23 | 1.65 | 1.65 | 1.35 | 
